Experimental data reported in paper PMC4894453 (Scientific Reports, 2014).
≈ marks a conversion by molar mass, not a printed value. Entries after “also recorded” stand apart in the source; their conditions may differ.

Legend:
[1] = system: Bacillus anthracis sterne; assay: microbe, parasite or virus in culture; type: cell-based; details: Bacillus anthracis, read-out: MIC against Gram-positive bacteria, BA
[2] = system: Bacillus subtilis ATCC 23857; assay: MIC, microbroth dilution, Bacillus subtilis; type: cell-based; details: Bacillus subtilis, ATCC23857, read-out: MIC against Gram-positive bacteria, BS
How it was run: (§1)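 CLSI microbroth dilution in Mueller-Hinton broth. Test compound at final 200–0.1 μg/ml, diluted from 10 mg/ml DMSO stocks. Plates incubated 18–20 h. MIC is the lowest concentration preventing visible growth.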

[3] = system: Clostridium difficile BAA 1803; assay: MIC, microbroth dilution, anaerobic, Clostridium difficile; type: cell-based; details: for MIC: Clostridioides difficile, BAA1803, 24 h, read-out: MIC against Gram-positive bacteria, CD, Clostridium difficile BAA 1803, Brain-heart infusion broth, 24 h, anaerobic
[4] = system: Streptococcus pyogenes ATCC 700294; assay: MIC, microbroth dilution, Streptococcus pyogenes; type: cell-based; details: Streptococcus pyogenes, ATCC700294, read-out: MIC against Gram-positive bacteria, SP
[5] = system: Vero cells (kidney epithelial cells; ATCC CCL-81); assay: Cytotoxicity, CellTiter-Glo viability; type: cell-based; details: for Selectivity index: Cytotox IC50/MIC against methicillin-susceptible S. aureus Newman
How it was run: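 Vero kidney epithelial cells exposed 72 h to test compound (final 200–0.1 μg/ml in DMEM; diluted from 10 mg/ml DMSO stocks). Viability read by CellTiter-Glo luminescence. IC50 is the concentration giving 50% viability loss, from curve fitting. Selectivity index is the cytotoxic IC50 divided by the MIC against S. aureus Newman.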

[6] = system: Streptococcus pneumoniae R6; assay: MIC, microbroth dilution, Streptococcus pneumoniae; type: cell-based; details: Streptococcus pneumoniae, R6, read-out: MIC against Gram-positive bacteria, SPn
How it was run: as §1

[7] = system: methicillin-resistant Staphylococcus aureus N315; assay: MIC, microbroth dilution, MRSA; type: cell-based; details: Staphylococcus aureus, MRSA, read-out: MIC against Gram-positive bacteria, MRSA
How it was run: as §1

[8] = system: Enterococcus faecalis ATCC 33186; assay: MIC, microbroth dilution, Enterococcus faecalis; type: cell-based; details: Enterococcus faecalis, ATCC33186, read-out: MIC against Gram-positive bacteria, EF, Enterococcus faecalis ATCC 33186; Mueller-Hinton broth, 18–20 h
S. aureus Newman [9] = assay: Membrane potential by flow cytometry with DiOC2; type: cell-based, Staphylococcus aureus; details: 10 μM, 30 min, DiOC2(3)
How it was run: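 Exponential-phase S. aureus Newman (OD600 ≈ 0.3, Mueller-Hinton II broth) treated with test compound at 100, 10 or 1 μM for 30 min at 37°C. Cells stained 5 min with 30 μM DiOC2(3) and run on flow cytometry (10,000 events, 488 nm excitation, green and red emission). Red/green fluorescence ratio histograms compared. CCCP was the positive control; at least two independent samples.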

[10] = system: panel of clinical relevant Gram-positive pathogens; assay: MIC, statements over the Gram-positive panel; type: cell-based; details: for MIC: read-out: MIC over the Gram-positive panel
[11] = system: methicillin-susceptible Staphylococcus aureus Newman; assay: MIC, microbroth dilution, MSSA; type: cell-based; details: for MIC against Gram-positive bacteria, MSSA: S. aureus Newman, 18–20 h; for fold improvement in activity over reutericyclin: S. aureus, strain not given
How it was run: as §1

S. aureus Newman [12] = assay: Membrane permeability by flow cytometry with propidium iodide; type: cell-based, Staphylococcus aureus; details: 10 μM, 30 min, concentrations causing dissipation of the membrane potential
How it was run: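 S. aureus Newman grown in Mueller-Hinton II broth to OD600 ≈ 0.3 and exposed to test compound at 10 μM for 30 min. Propidium iodide (10 μM) added for 10 min in the dark. Flow cytometry: 10,000 events, 488 nm excitation, red fluorescence; event histograms compared. Thioridazine at 100 μg/mL served as positive control.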

Row | SMILES | MIC [1] | MIC [2] | MIC [3] | MIC [4] | Selectivity index [5] | MIC [6] | MIC [7] | MIC [8] | dissipation of the membrane potential (S. aureus Newman [9]) | fold less active than reutericyclin ([10]; Gram-positive panel (most bacteria)) | MIC [10] | MIC against Gram-positive bacteria, MSSA [11] | fold better activity than 3 throughout the panel ([10]; Gram-positive panel, compared to 3) | fold improvement in activity over reutericyclin ([3]; C. difficile) | fold improvement in activity over reutericyclin [11] | physical integrity of the S. aureus membrane (propidium iodide uptake) (S. aureus Newman [12]) | Cytotox IC50 ([5]; Vero kidney cells, 72 h, 50% reduction of viability)
1 | CCCCCCC/C=C/C(=O)N1C(=O)/C(=C(\O)c2ccc(OCOCCOC)cc2)C(=O)C1CC(C)C (stereo not shown) [Compound 11, (Z)-1-((E)-dec-2-enoyl)-3-(hydroxy(4-((2-methoxyethoxy)methoxy)phenyl)methylene)-5-isobutylpyrrolidine-2,4-dione] | 0.2 µg/mL (≈ 0.388 µM) | 1.56 µg/mL (≈ 3.03 µM) | 0.25 µg/mL (≈ 0.485 µM) | 25 µg/mL (≈ 48.5 µM) | 25 | 12.5 µg/mL (≈ 24.2 µM) | 0.2 µg/mL (≈ 0.388 µM) | 0.78 µg/mL (≈ 1.51 µM) |  |  |  |  |  |  |  |  | 
2 | CCCCCCC/C=C/C(=O)N1CC(=O)/C(=C(\C)O)C1=O [Compound 14, (Z)-1-((E)-dec-2-enoyl)-3-(1-hydroxyethylidene)pyrrolidine-2,4-dione] | 1.56 µg/mL (≈ 5.32 µM) | 12.5 µg/mL (≈ 42.6 µM) | 2 µg/mL (≈ 6.82 µM) | 50 µg/mL (≈ 170 µM) | 3 | 12.5 µg/mL (≈ 42.6 µM) | 3.2 µg/mL (≈ 10.9 µM) | 6.25 µg/mL (≈ 21.3 µM) |  |  |  |  |  |  |  |  | 
3 | N#CC(C#N)=NNc1cccc(Cl)c1 [CCCP, carbonyl cyanide m-chlorophenyl hydrazone, reference compound] |  |  |  |  |  |  |  |  | complete dissipation of the membrane potential |  |  |  |  |  |  |  | 
4 | CCCCC(=O)N1C(=O)/C(=C(/C)O)C(=O)C1CC(C)C (stereo not shown) [Compound 3, (Z)-3-(1-hydroxyethylidene)-5-isobutyl-1-pentanoylpyrrolidine-2,4-dione] | > 200 µg/mL | 100 µg/mL (≈ 355 µM) | 16 µg/mL (≈ 56.9 µM) | 12.5 µg/mL (≈ 44.4 µM) | 1 | 6.25 µg/mL (≈ 22.2 µM) | 12.5 µg/mL (≈ 44.4 µM) | 50 µg/mL (≈ 178 µM) |  | ≥ 32 fold |  |  |  |  |  |  | 
5 | CCCCCCC/C=C/C(=O)N1C(=O)/C(=C(\O)c2ccccc2)C(=O)C1CC(C)C (stereo not shown) [Compound 7, (Z)-1-((E)-dec-2-enoyl)-3-(hydroxy(phenyl)methylene)-5-isobutylpyrrolidine-2,4-dione] | > 200 µg/mL | 0.78 µg/mL (≈ 1.9 µM) | 0.75 µg/mL (≈ 1.82 µM) | 12.5 µg/mL (≈ 30.4 µM) | >125 | 12.5 µg/mL (≈ 30.4 µM) | < 0.1 µg/mL | 0.39 µg/mL (≈ 0.948 µM) |  |  | < 1 µg/mL | <0.1 µg/mL |  |  |  |  | 
6 | CCCCCCC/C=C/C(=O)N1C(=O)/C(=C(/C)O)C(=O)C1CO (stereo not shown) [Compound 15, (Z)-1-((E)-dec-2-enoyl)-3-(1-hydroxyethylidene)-5-(hydroxymethyl)pyrrolidine-2,4-dione] | > 200 µg/mL | 200 µg/mL (≈ 618 µM) | 64 µg/mL (≈ 198 µM) | 50 µg/mL (≈ 155 µM) | 1 | 100 µg/mL (≈ 309 µM) | > 200 µg/mL | 100 µg/mL (≈ 309 µM) |  |  |  |  |  |  |  |  | 
7 | C/C(O)=C1\C(=O)C(CC(C)C)N(C(=O)C=Cc2ccccc2)C1=O (stereo not shown) [Compound 4, (Z)-1-cinnamoyl-3-(1-hydroxyethylidene)-5-isobutylpyrrolidine-2,4-dione] | > 200 µg/mL | 25 µg/mL (≈ 76.4 µM) | 8 µg/mL (≈ 24.4 µM) | 25 µg/mL (≈ 76.4 µM) | 2 | 3.13 µg/mL (≈ 9.56 µM) | 1.6 µg/mL (≈ 4.89 µM) | 12.5 µg/mL (≈ 38.2 µM) |  |  |  |  | ≤ 8 fold |  |  |  | 
8 | CCCCCCC/C=C/C(=O)N1C(=O)/C(=C(\O)CCCC)C(=O)C1CC(C)C (stereo not shown) [Compound 6, (Z)-1-((E)-dec-2-enoyl)-3-(1-hydroxypentylidene)-5-isobutylpyrrolidine-2,4-dione] | 0.39 µg/mL (≈ 0.996 µM) | 0.39 µg/mL (≈ 0.996 µM) | < 0.03 µg/mL | 3.13 µg/mL (≈ 7.99 µM) | >58 | 3.13 µg/mL (≈ 7.99 µM) | < 0.1 µg/mL | 0.2 µg/mL (≈ 0.511 µM) | slightly lower than reutericyclin; also recorded: did not rapidly dissipate the membrane potential |  | < 1 µg/mL |  |  | > 3 fold | > 4 fold | did not disrupt the physical integrity | 
9 | CCCCCCC/C=C/C(=O)N1C(=O)/C(=C(/C)O)C(=O)C1CCCCN (stereo not shown) [Compound 17, (Z)-5-(4-aminobutyl)-1-((E)-dec-2-enoyl)-3-(1-hydroxyethylidene)pyrrolidine-2,4-dione] | > 200 µg/mL | > 200 µg/mL | > 64 µg/mL | > 200 µg/mL | 1 | > 200 µg/mL | 200 µg/mL (≈ 549 µM) | 50 µg/mL (≈ 137 µM) | reduced their ability to dissipate the membrane potential |  |  |  |  |  |  |  | 
10 | CCCCCCC/C=C/C(=O)N1C(=O)/C(=C(\O)c2ccncc2)C(=O)C1CC(C)C (stereo not shown) [Compound 8, (Z)-1-((E)-dec-2-enoyl)-3-(hydroxy(pyridin-4-yl)methylene)-5-isobutylpyrrolidine-2,4-dione] | 50 µg/mL (≈ 121 µM) | 100 µg/mL (≈ 242 µM) | 0.5 µg/mL (≈ 1.21 µM) | 100 µg/mL (≈ 242 µM) | 5 | 25 µg/mL (≈ 60.6 µM) | 12.5 µg/mL (≈ 30.3 µM) | 50 µg/mL (≈ 121 µM) |  |  |  |  |  |  |  |  | 
11 | CCCCCCC/C=C/C(=O)N1C(=O)/C(=C(\O)C2CCNCC2)C(=O)C1CC(C)C (stereo not shown) [Compound 9, (Z)-1-((E)-dec-2-enoyl)-3-(hydroxy(piperidin-4-yl)methylene)-5-isobutylpyrrolidine-2,4-dione] | 12.5 µg/mL (≈ 29.9 µM) | 12.5 µg/mL (≈ 29.9 µM) | 8 µg/mL (≈ 19.1 µM) | 100 µg/mL (≈ 239 µM) | 2 | 50 µg/mL (≈ 119 µM) | 50 µg/mL (≈ 119 µM) | 50 µg/mL (≈ 119 µM) | reduced their ability to dissipate the membrane potential |  |  |  |  |  |  |  | 
12 | CCCCCCC/C=C/C(=O)N1C(=O)/C(=C(/C)O)C(=O)C1Cc1ccc(O)cc1 (stereo not shown) [Compound 19, (Z)-1-((E)-dec-2-enoyl)-5-(4-hydroxybenzyl)-3-(1-hydroxyethylidene)pyrrolidine-2,4-dione] | 200 µg/mL (≈ 501 µM) | 50 µg/mL (≈ 125 µM) | 32 µg/mL (≈ 80.1 µM) | 50 µg/mL (≈ 125 µM) | 2 | 25 µg/mL (≈ 62.6 µM) | 25 µg/mL (≈ 62.6 µM) | 50 µg/mL (≈ 125 µM) |  |  |  |  |  |  |  |  | 93.53 µg/mL
13 | CCCCCCC/C=C/C(=O)N1C(=O)/C(=C(\O)c2ccc(O)cc2)C(=O)C1CC(C)C (stereo not shown) [Compound 12, (Z)-1-((E)-dec-2-enoyl)-3-(hydroxy(4-hydroxyphenyl)methylene)-5-isobutylpyrrolidine-2,4-dione] | 0.78 µg/mL (≈ 1.82 µM) | 3.13 µg/mL (≈ 7.32 µM) | 2 µg/mL (≈ 4.68 µM) | 50 µg/mL (≈ 117 µM) | 9 | 50 µg/mL (≈ 117 µM) | 6.25 µg/mL (≈ 14.6 µM) | 12.5 µg/mL (≈ 29.2 µM) |  |  |  |  |  |  |  |  | 
14 | CCCCCCC/C=C/C(=O)N1C(=O)/C(=C(/C)O)C(=O)C1Cc1ccc(OC(C)(C)C)cc1 (stereo not shown) [Compound 20, (Z)-5-(4-(tert-butoxy)benzyl)-1-((E)-dec-2-enoyl)-3-(1-hydroxyethylidene)pyrrolidine-2,4-dione] | 200 µg/mL (≈ 439 µM) | 1.56 µg/mL (≈ 3.42 µM) | 0.25 µg/mL (≈ 0.549 µM) | 12.5 µg/mL (≈ 27.4 µM) | >115 | 6.25 µg/mL (≈ 13.7 µM) | < 0.1 µg/mL | 0.78 µg/mL (≈ 1.71 µM) |  |  |  | <0.1 µg/mL |  |  | > 4 fold |  | 
15 | CCCCCCC/C=C/C(=O)N1C(=O)/C(=C(/C)O)C(=O)C1CCC(=O)O (stereo not shown) [Compound 16, 3-((Z)-1-((E)-dec-2-enoyl)-4-(1-hydroxyethylidene)-3,5-dioxopyrrolidin-2-yl)propanoic acid] | > 200 µg/mL | 50 µg/mL (≈ 137 µM) | > 64 µg/mL | 50 µg/mL (≈ 137 µM) | 1 | 25 µg/mL (≈ 68.4 µM) | > 200 µg/mL | 25 µg/mL (≈ 68.4 µM) |  |  |  |  |  |  |  |  | 
